The source of these data is ChEMBL document CHEMBL5107938, “Synthesis and biological evaluation of selective phosphonate-bearing 1,2,3-triazole-linked sialyltransferase inhibitors” (RSC Med Chem, 2021).

In test [1] the target is T1, Beta-galactoside alpha-2,6-sialyltransferase 1 (Homo sapiens) (UniProt P15907).
T1 sequence (whole entry): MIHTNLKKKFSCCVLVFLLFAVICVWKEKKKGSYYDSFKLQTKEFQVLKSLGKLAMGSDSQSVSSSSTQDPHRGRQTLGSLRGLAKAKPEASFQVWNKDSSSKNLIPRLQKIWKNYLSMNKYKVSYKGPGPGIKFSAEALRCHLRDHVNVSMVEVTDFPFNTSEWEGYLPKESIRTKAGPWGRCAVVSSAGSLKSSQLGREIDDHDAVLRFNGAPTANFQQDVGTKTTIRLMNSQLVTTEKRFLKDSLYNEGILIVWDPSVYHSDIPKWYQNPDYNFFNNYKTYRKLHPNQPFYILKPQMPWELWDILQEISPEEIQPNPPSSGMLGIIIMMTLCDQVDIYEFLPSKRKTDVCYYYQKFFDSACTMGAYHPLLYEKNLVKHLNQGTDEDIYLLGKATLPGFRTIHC
Kind of test: Inhibition of recombinant human ST6Gal I at 100 uM incubated for 1 hrs in the presence of CMP-Neu5Ac as donor and LacNAc as acceptor by luminescence based CMP-Glo assay relative to control. An outline of the steps:
(§1)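 Human enzyme reaction with 1 mM acceptor and 100 μM CMP-Neu5Ac donor. Test agent at 10 or 100 μM, incubated for a single hour. CMP formed as by-product was converted in a luciferase reaction, and luminescence, linear with CMP concentration, was read. Percent inhibition was calculated against control.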

Test [2] has as its target T2, CMP-N-acetylneuraminate-beta-galactosamide-alpha-2,3-sialyltransferase 1 (Homo sapiens) (UniProt Q11201).
T2 sequence (whole entry): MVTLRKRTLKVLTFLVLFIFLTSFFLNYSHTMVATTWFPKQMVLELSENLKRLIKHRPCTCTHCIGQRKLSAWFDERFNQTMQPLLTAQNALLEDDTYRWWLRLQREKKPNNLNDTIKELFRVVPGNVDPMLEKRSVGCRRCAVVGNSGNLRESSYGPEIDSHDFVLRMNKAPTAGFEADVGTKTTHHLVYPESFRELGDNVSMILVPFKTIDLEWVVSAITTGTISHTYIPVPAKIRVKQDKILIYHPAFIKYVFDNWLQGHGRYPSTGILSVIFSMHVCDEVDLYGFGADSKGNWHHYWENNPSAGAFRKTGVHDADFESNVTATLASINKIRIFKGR
As to the kind of experiment: Inhibition of recombinant human ST3Gal I at 100 uM incubated for 1 hrs in the presence of CMP-Neu5Ac as donor and Gal-beta1,3-GalNAc as acceptor by luminescence based CMP-Glo assay relative to control. The method in brief: as §1

Test [3] concerns the target T3, Beta-galactoside alpha-2,6-sialyltransferase 1 (Homo sapiens, UniProt P15907).
T3 sequence (P15907 whole entry): T1 sequence (whole entry)
Kind of test: Inhibition of recombinant human ST6Gal I incubated for 1 hrs in the presence of CMP-Neu5Ac as donor and LacNAc as acceptor by luminescence based CMP-Glo assay. An outline of the steps:
(§2)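 For hST6Gal I, the Km for CMP-Neu5Ac was determined with acceptor held at 1 mM. Ki was determined only for agents exceeding 50% inhibition at 10 μM in the screen (1 mM acceptor, 100 μM donor). Read-out was luciferase-coupled luminescence of released CMP after a single-hour incubation.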

The target in test [4] is T1, Beta-galactoside alpha-2,6-sialyltransferase 1 (Homo sapiens). As to the kind of experiment: Inhibition of recombinant human ST6Gal I at 10 uM incubated for 1 hrs in the presence of CMP-Neu5Ac as donor and LacNAc as acceptor by luminescence based CMP-Glo assay relative to control. An outline of the steps:
as §1

Test [5] shares this target. Kind of test: Ratio of Km for Substrate activity at recombinant human ST6Gal I to Ki for inhibition of recombinant human ST6Gal I at 10 uM incubated for 1 hrs in the presence of CMP-Neu5Ac as donor and LacNAc as acceptor. The method in brief: as §2

In the case of `O=c1ccn([C@@H]2O[C@H](Cn3cc(C(O)c4cccc(Oc5ccccc5)c4)nn3)[C@@H](O)[C@H]2O)c(=O)[nH]1` (some centres undefined), the inhibition (commonly the share of the control response that was lost under treatment) is 84% in test [1] and 43% in test [2].

Consider `O=c1ccn([C@@H]2O[C@H](COCc3cn(C(c4cccc(OC(F)(F)C(F)F)c4)P(=O)(O)O)nn3)[C@@H](O)[C@H]2O)c(=O)[nH]1` (single isomer, unassigned) [listing 1 of 2 here], for which, in test [3], the Ki – broadly, a measure of affinity in units of concentration, obtained from inhibition or displacement – worked out at 6.7 µM. `O=c1ccn([C@@H]2O[C@H](COCc3cn(C(c4ccc(F)cc4)P(=O)(O)O)nn3)[C@@H](O)[C@H]2O)c(=O)[nH]1` (single isomer, unassigned): in test [4], the inhibition is 44%.

With `O=c1ccn([C@@H]2O[C@H](COCc3cn(C(c4cccc(OC(F)(F)C(F)F)c4)P(=O)(O)O)nn3)[C@@H](O)[C@H]2O)c(=O)[nH]1` (single isomer, unassigned) [listing 2 of 2 here], the inhibition in test [4] is 65%; in test [2], 49%. Also, the Ratio in test [5] came to 5.6. Turning to `O=c1ccn([C@@H]2O[C@H](COCc3cn(C(c4cccc(OC5CCCC5)c4)P(=O)(O)O)nn3)[C@@H](O)[C@H]2O)c(=O)[nH]1` (single isomer, unassigned), the inhibition in test [4] was determined as 41%. Still for that read-out and setting: the same measure for `O=c1ccn([C@@H]2O[C@H](COCc3cn(C(c4cccc(C(F)(F)F)c4)P(=O)(O)O)nn3)[C@@H](O)[C@H]2O)c(=O)[nH]1` (single isomer, unassigned; form 1): 23%. Still for that read-out and setting: the same measure for `O=c1ccn([C@@H]2O[C@H](COCc3cn(C(c4cccc(C(F)(F)F)c4)P(=O)(O)O)nn3)[C@@H](O)[C@H]2O)c(=O)[nH]1` (single isomer, unassigned; form 2): 39%.

With `O=c1ccn([C@@H]2O[C@H](COCc3cn(C(c4cccc(Oc5ccccc5)c4)P(=O)(O)O)nn3)[C@@H](O)[C@H]2O)c(=O)[nH]1` (stereo in doubt; 13a-(l)) [listing 1 of 2 here], the Ki in test [3] is 50 µM. With `O=c1ccn([C@@H]2O[C@H](COCc3cn(C(c4cccc(Oc5ccccc5)c4)P(=O)(O)O)nn3)[C@@H](O)[C@H]2O)c(=O)[nH]1` (stereo in doubt; 13a-(l)) [listing 2 of 2 here], the inhibition in test [4] is 26%; in test [2], 2%. Also, in test [5], the Ratio turned out to be 0.7. For `O=c1ccn([C@@H]2O[C@H](COCc3cn(C(c4cccc(Oc5ccccc5)c4)P(=O)(O)O)nn3)[C@@H](O)[C@H]2O)c(=O)[nH]1` (stereo in doubt; 13a-(s)) [listing 1 of 2 here], the Ki in test [3] was found to be 40 µM. For `O=c1ccn([C@@H]2O[C@H](COCc3cn(C(c4cccc(Oc5ccccc5)c4)P(=O)(O)O)nn3)[C@@H](O)[C@H]2O)c(=O)[nH]1` (stereo in doubt; 13a-(s)) [listing 2 of 2 here], the inhibition in test [4] is 62%; in test [2], 28%. Further, the Ratio in test [5] was found to be 1.

As to `O=c1ccn([C@@H]2O[C@H](COCc3cn(C(c4cccc(OC5CCCC5)c4)P(=O)(O)O)nn3)[C@@H](O)[C@H]2O)c(=O)[nH]1` (stereo in doubt; 13b-(l)), the inhibition in test [4] was found to be 10%. Take `O=c1ccn([C@@H]2O[C@H](COCc3cn(C(c4ccc(F)c(Oc5ccccc5)c4)P(=O)(O)O)nn3)[C@@H](O)[C@H]2O)c(=O)[nH]1` (stereo in doubt; 13c-(l)) [listing 1 of 2 here]: the Ki in test [3] amounted to 34 µM. In the case of `O=c1ccn([C@@H]2O[C@H](COCc3cn(C(c4ccc(F)c(Oc5ccccc5)c4)P(=O)(O)O)nn3)[C@@H](O)[C@H]2O)c(=O)[nH]1` (stereo in doubt; 13c-(l)) [listing 2 of 2 here], the values for the inhibition in test [4] and in test [2] were 59% and 9%, respectively. Further, the Ratio in test [5] worked out at 1.1. Regarding `O=c1ccn([C@@H]2O[C@H](COCc3cn(C(c4ccc(F)c(Oc5ccccc5)c4)P(=O)(O)O)nn3)[C@@H](O)[C@H]2O)c(=O)[nH]1` (stereo in doubt; 13c-(s)) [listing 1 of 2 here], in test [3], the Ki was 6 µM. Turning to `O=c1ccn([C@@H]2O[C@H](COCc3cn(C(c4ccc(F)c(Oc5ccccc5)c4)P(=O)(O)O)nn3)[C@@H](O)[C@H]2O)c(=O)[nH]1` (stereo in doubt; 13c-(s)) [listing 2 of 2 here], the values for the inhibition in test [4] and in test [2] were 57% and 43%, respectively. Besides, the Ratio in test [5] stood at 6. `O=c1ccn([C@@H]2O[C@H](COCc3cn(C(c4ccc(F)cc4)P(=O)(O)O)nn3)[C@@H](O)[C@H]2O)c(=O)[nH]1` (stereo in doubt; 13d-(l)): in test [4], the inhibition worked out at 45%. With `O=c1ccn([C@@H]2O[C@H](COCc3cn(C(c4cccc(OC(F)(F)C(F)F)c4)P(=O)(O)O)nn3)[C@@H](O)[C@H]2O)c(=O)[nH]1` (stereo in doubt; 13f-(l)) [listing 1 of 2 here], the Ki in test [3] worked out at 3.4 µM. `O=c1ccn([C@@H]2O[C@H](COCc3cn(C(c4cccc(OC(F)(F)C(F)F)c4)P(=O)(O)O)nn3)[C@@H](O)[C@H]2O)c(=O)[nH]1` (stereo in doubt; 13f-(l)) [listing 2 of 2 here]: the inhibition in test [4] stood at 78%; in test [2], 39%. For the same molecule, in test [5], the Ratio was determined as 11.

For `O=c1ccn([C@@H]2O[C@H](COCc3cn(C(c4csc5ccccc45)P(=O)(O)O)nn3)[C@@H](O)[C@H]2O)c(=O)[nH]1` (stereo in doubt; 13g-(l)), the inhibition in test [4] was found to be 21%. Still for that read-out and setting: the same measure for `O=c1ccn([C@@H]2O[C@H](COCc3cn(C(c4csc5ccccc45)P(=O)(O)O)nn3)[C@@H](O)[C@H]2O)c(=O)[nH]1` (stereo in doubt; 13g-(s)): 25%.
